Apaf-1 inh – blocks human Apaf-1 apoptosome activity. O14727. reconstituted apoptosome caspase-3 activity, DEVD-Rh110 fluorescence. inhibition, % at 20 µM. 0.71% of 330,000 active. AID 489030; active means inhibition of at least 40% at 20 µM;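 further: plate controls were DMSO wells for no effect and DEVD-CHO caspase inhibitor wells for full effect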
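Material: reconstituted apoptosome with Apaf-1, cytochrome c, caspase-9, procaspase-3, dATP / Buffer or medium: pH 7.5 Hepes buffer with CHAPS, BSA, DTT / Also added: cytochrome c with DEVD-Rh110 / Schedule: compound with Apaf-1, dATP, procaspase-3 30 min, then 50 min reaction, room temperature / Technique: rhodamine 110 fluorescence at Ex 480/Em 540 nm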
UCH37 DUB inh – inhibitors of human deubiquitinating enzyme UCH37; Q9Y5K5; inhibition, % (no concentration beside the values); 0.33% of 330,000 active; purified proteasome/UCH37, Ub-AMC cleavage fluorescence;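 active means mean inhibition over replicate wells above about 20%, limit read from the data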;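 further: 0% = compound-free wells with enzyme and 100% = wells lacking proteasome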
Target sequence (Q9Y5K5 whole entry, looked up): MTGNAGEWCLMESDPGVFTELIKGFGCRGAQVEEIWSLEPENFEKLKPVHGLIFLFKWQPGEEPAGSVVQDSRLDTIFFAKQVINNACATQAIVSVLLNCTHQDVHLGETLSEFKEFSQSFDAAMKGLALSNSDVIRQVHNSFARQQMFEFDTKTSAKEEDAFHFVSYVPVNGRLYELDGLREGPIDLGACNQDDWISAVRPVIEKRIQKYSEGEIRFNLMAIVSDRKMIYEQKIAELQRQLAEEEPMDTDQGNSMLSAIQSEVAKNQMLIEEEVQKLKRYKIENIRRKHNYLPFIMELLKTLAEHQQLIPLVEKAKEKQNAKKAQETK
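System: Proteasome-associated human UCH37 deubiquitinase; Input: 0.15 nM proteasome in added enzyme buffer; Also added: Ub-AMC substrate from 1 µM stock; Incubation: 30 min compound-proteasome preincubation then 25 min substrate reaction, room temperature; Detection: fluorescence, ex 355 nm, em 460 nm; Read-out: % inhibition of Ub-AMC cleavage fluorescence; Benchmarks: no-proteasome and no-compound wells.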
UBC13 inh – inhibitors of human UBC13 polyubiquitin chain formation | P61088 | TR-FRET | inhibition, % at 20 µM | 0.47% of 330,000 active; in the data active means inhibition above about 45%, passing the limit was not always enough
Target sequence (P61088 whole entry, looked up): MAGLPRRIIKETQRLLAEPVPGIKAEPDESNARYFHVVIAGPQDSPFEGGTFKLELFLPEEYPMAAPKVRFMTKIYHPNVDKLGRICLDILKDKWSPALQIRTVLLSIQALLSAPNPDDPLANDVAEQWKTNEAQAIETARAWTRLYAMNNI
MEKK2 WT-MEK5 – raises or lowers MEK5 binding to wildtype human MEKK2 PB1 domain. bead flow cytometry, Alexa488-MEK5 binding to MEKK2 WT; actives lie on both sides. binding response (% of control), % at 10 µM. 1.1% of 290,000 active. AID 1531; in the data active means binding response below about 67% or above about 130%
MEKK2 mut-MEK5 – signal of MEK5 binding to mutant human MEKK2 PB1 domain; percent response, % at 10 µM; bead flow cytometry, Alexa488-MEK5 binding to MEKK2 mutant; 0.35% of 290,000 active; in the data active means percent response above about 24%, passing the limit was not always enough
MEKK3 PB1 HTS – MEKK3-MEK5 PB1 interaction, increase or decrease; Q99759; bead-based flow cytometry, Alexa488-MEK5 binding to MEKK3; actives lie on both sides; 0 = blocked by unlabeled MEK5, 100 = vehicle; binding response (% of control), % at 10 µM; 1.4% of 290,000 active; AID 1529;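 active means binding response more than 3 SD above or below the average of its plate-row segment, actives on both sides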;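 further: Alexa488 bead fluorescence after subtracting the streptavidin-only scavenger bead signal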
MEKK2wt confirm – raises or lowers MEK5 binding to wildtype human MEKK2, retest | 2.4% of 5,900 active | AID 1892 | bead flow cytometry, Alexa488-MEK5 binding to MEKK2 WT; actives lie on both sides | binding response (% of control), % at 10 µM | shares compounds with MEKK3 PB1 HTS; in the data active means binding response below about 16% or above about 210%; inactive means in between
MEKK2mut-MEK5 – signal of MEK5 binding to mutant human MEKK2, retest | 2% of 5,900 active | shares compounds with MEKK3 PB1 HTS | AID 1893 | percent response, % at 10 µM | bead flow cytometry, Alexa488-MEK5 binding to MEKK2 mutant; in the data active means percent response mostly above about 71%, no sharp cut-off; inactive means mostly below about 38%;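 further: higher means compound restores mutant binding toward wildtype level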
MEKK3 confirm – MEKK3-MEK5 PB1 inhibition, single concentration confirmation; shares compounds with MEKK3 PB1 HTS; bead flow cytometry, Alexa488-MEK5 binding to MEKK3; hits give low values; binding response (% of control), % at 10 µM; 1.8% of 5,900 active; AID 1894;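 active means binding response below 72% of control, or above a set upper limit, though filed actives all read lower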;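 further: 100% = DMSO only wells and 0% = binding blocked by excess unlabeled MEK5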
Active calls of the source: *; [ ] = another dose, or the depositor's remark. The list is not random: actives were taken first. Their share in the collection is about 3%.

Results for CCOc1cccc(C(=O)NC(=S)Nc2cccc(C)c2)c1 ?
Apaf-1 inh: 14.0; UCH37 DUB inh: 2.2; UBC13 inh: 8.7; MEKK2 WT-MEK5: 105.0; MEKK2 mut-MEK5: 0.0; MEKK3 PB1 HTS: 130.0*; MEKK2wt confirm: 100.0; MEKK2mut-MEK5: 0.0; MEKK3 confirm: 100.0

How did CCCN1CCC(=O)N([C@H](CSc2ccc(C)cc2)c2ccccc2)CC1 do in these assays?
Apaf-1 inh: 39.4; UCH37 DUB inh: 0.9; UBC13 inh: 37.1; MEKK2 WT-MEK5: 157.0*; MEKK2 mut-MEK5: 20.0; MEKK3 PB1 HTS: 115.0; MEKK2wt confirm: 174.0; MEKK2mut-MEK5: 40.0; MEKK3 confirm: 100.0

How did O=C1CCCC2=C1C(c1ccc(Cl)cc1)n1c(s/c(=C\c3ccc4ccncc4c3)c1=O)=N2 (centres undefined) do in these assays?
Apaf-1 inh: 10.7; UBC13 inh: 0.2; MEKK2 WT-MEK5: 81.0; MEKK2 mut-MEK5: -1.0; MEKK3 PB1 HTS: 141.0*; MEKK2wt confirm: 93.0; MEKK2mut-MEK5: -1.0; MEKK3 confirm: 100.0

Results for CCc1nc(N2CCN(C(=O)CCl)CC2)c2c3c(sc2n1)CC(C)CC3 (centres undefined) ?
Apaf-1 inh: 18.9; UBC13 inh: 31.2; MEKK2 WT-MEK5: 153.0*; MEKK2 mut-MEK5: 39.0*; MEKK3 PB1 HTS: 111.0; MEKK2wt confirm: 141.0; MEKK2mut-MEK5: 25.0; MEKK3 confirm: 100.0

Results for C#CCOCCOCCOCCNc1nc(N2CCN(C(=O)Cn3cc(CCCN=C(N)N)nn3)CC2)nc(N2CCN(C(=O)[C@H](CCCCN)n3cc(CC(C)O)nn3)CC2)n1 (some centres undefined) ?
Apaf-1 inh: -1.9; UCH37 DUB inh: 0.9; UBC13 inh: 4.8

Results for CCN(CC)CCCNC(=O)c1cn(CCOC)c(=O)c2c1c1ccccc1n2C ?
Apaf-1 inh: -11.0; UCH37 DUB inh: -95.7; UBC13 inh: 18.7; MEKK2 WT-MEK5: 52.0; MEKK2 mut-MEK5: -16.0; MEKK3 PB1 HTS: 34.0*[inhibitor]; MEKK2wt confirm: 105.0; MEKK2mut-MEK5: 1.0; MEKK3 confirm: 105.0

How did Nc1nc2n(n1)C(=O)CC(c1ccccc1)N2 (centres undefined) do in these assays?
Apaf-1 inh: -7.4; UCH37 DUB inh: -1.1; UBC13 inh: 4.2; MEKK2 WT-MEK5: 105.0; MEKK2 mut-MEK5: 4.0; MEKK3 PB1 HTS: 105.0

Results for COc1ccc(OCC(=O)N/N=C2\CCCCc3ccccc32)cc1 ?
Apaf-1 inh: 10.1; UBC13 inh: -4.2; MEKK2 WT-MEK5: 85.0; MEKK2 mut-MEK5: -7.0; MEKK3 PB1 HTS: 92.0

What do the screens show for `O=S(=O)(NC1CCCCC1Nc1ccccc1)c1ccccc1` (centres undefined)?
Apaf-1 inh: 2.0; UCH37 DUB inh: -0.4; UBC13 inh: -0.6; MEKK2 WT-MEK5: 104.0; MEKK2 mut-MEK5: 0.0; MEKK3 PB1 HTS: 128.0*; MEKK2wt confirm: 80.0; MEKK2mut-MEK5: -18.0; MEKK3 confirm: 71.0*

What do the screens show for `CCn1c(-c2cc(-c3cc(OC)ccc3OC)nc3ccccc23)n[nH]c1=S`?
Apaf-1 inh: 2.9; UCH37 DUB inh: -7.7; UBC13 inh: 18.0; MEKK2 WT-MEK5: 88.0; MEKK2 mut-MEK5: -12.0; MEKK3 PB1 HTS: 92.0

How did Cc1cc(C(=O)NC2CC(C)(C)Cc3c2cnn3-c2ccccc2C)c(C)o1 (centres undefined) do in these assays?
Apaf-1 inh: 21.8; UCH37 DUB inh: -1.9; UBC13 inh: -6.5; MEKK2 WT-MEK5: 98.0; MEKK2 mut-MEK5: -4.0; MEKK3 PB1 HTS: 101.0

What do the screens show for `CC(C)(C)S(=O)(=O)c1cnc(-c2ccccn2)nc1N`?
Apaf-1 inh: -8.9; UCH37 DUB inh: 3.8; UBC13 inh: 2.3; MEKK2 WT-MEK5: 93.0; MEKK2 mut-MEK5: -12.0; MEKK3 PB1 HTS: 92.0
